According to ChEMBL document CHEMBL3124843, “Synthesis, cytostatic, antimicrobial, and anti-HCV activity of 6-substituted 7-(het)aryl-7-deazapurine ribonucleosides” (J Med Chem, 2014):
Activity calls are given as the source filed them. How the calls were made is not given here.

Experiments:
HCT-116 [1] = assay: Cytostatic activity against human HCT116 cells after 72 hrs by MTT assay; format: functional, cell-based; conditions: HCT-116, 72 h
Summary of the method: (§1)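 IC50 is the concentration that cuts cell growth by 50%, read by quantitative metabolic MTT staining after a 3-day treatment. The resistant sublines were made by raising the concentration of the cytotoxic drug step by step. CEM-DNR-bulk (daunorubicin-selected) stably overexpresses mrp-1. K562-TAX (paclitaxel-selected) expresses only mdr-1. HCT116p53−/− carries null p53 alleles. BJ and MRC-5 are nonmalignant fibroblasts.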

Pichia kudriavzevii = assay: Antifungal activity against Candida crusei after 48 hrs; format: functional, organism-based
K562 [2] = assay: Cytostatic activity against human K562 cells after 72 hrs by MTT assay; format: functional, cell-based; conditions: K562, 72 h; summary of the method: as §1
Candida tropicalis = assay: Antifungal activity against Candida tropicalis after 48 hrs; format: functional, organism-based
Pseudomonas aeruginosa [3] = assay: Antibacterial activity against Pseudomonas aeruginosa CCM 3955 after 24 hrs; format: functional, organism-based
HCT-116 [4] = assay: Cytostatic activity against p53-deficient human HCT116 cells after 72 hrs by MTT assay; format: functional, cell-based; conditions: HCT-116, 72 h; summary of the method: as §1
Candida parapsilosis = assay: Antifungal activity against Candida parapsilosis after 48 hrs; format: functional, organism-based
Staphylococcus aureus [5] = assay: Antibacterial activity against Staphylococcus aureus CCM 3953 after 24 hrs; format: functional, organism-based
Escherichia coli [6] = assay: Antibacterial activity against multi-resistant Escherichia coli C/16702 after 24 hrs; format: functional, organism-based
[7] = Cytostatic activity against human CEM-DNR-bulk cells after 72 hrs by MTT assay; format: functional, cell-based; summary of the method: as §1
HL-60 = assay: Antiproliferative activity against human HL60 cells after 72 hrs by XTT assay; format: functional, cell-based; conditions: HL-60, 72 h
Summary of the method: (§2)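 Antiproliferative test on HL-60 promyelocytic leukemia and HeLa S3 cervical carcinoma cells growing in liquid suspension.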

[8] = Antiproliferative activity against human HeLaS3 cells after 72 hrs by XTT assay; format: functional, cell-based; conditions: HeLa S3, 72 h; summary of the method: as §2
Pseudomonas aeruginosa [9] = assay: Antibacterial activity against multi-resistant Pseudomonas aeruginosa A/16575 after 24 hrs; format: functional, organism-based
Enterococcus faecalis = assay: Antibacterial activity against Enterococcus faecalis CCM 4224 after 24 hrs; format: functional, organism-based
BJ = assay: Cytostatic activity against human BJ cells after 72 hrs by MTT assay; format: ADME, cell-based; summary of the method: as §1
A549 = assay: Cytostatic activity against human A549 cells after 72 hrs by MTT assay; format: functional, cell-based; conditions: A549, 72 h; summary of the method: as §1
[10] = Cytotoxicity against human HuH7 cells infected with Hepatitis C virus subtype 1b; format: cell-based, Huh-7
K562 [11] = assay: Cytostatic activity against paclitaxel-resistant human K562 cells after 72 hrs by MTT assay; format: functional, cell-based; conditions: K562, 72 h; summary of the method: as §1
Staphylococcus aureus [12] = assay: Antibacterial activity against methicillin-resistant Staphylococcus aureus MRSA 4591 after 24 hrs; format: functional, organism-based
Hepatitis C virus = assay: Antiviral activity against Hepatitis C virus subtype 1b infected in human HuH7 cells; format: functional, organism-based, Hepacivirus hominis; conditions: genotype 1b, Huh-7
Escherichia coli [13] = assay: Antibacterial activity against Escherichia coli CCM 3954 after 24 hrs; format: functional, organism-based
MRC5 = assay: Cytostatic activity against human MRC5 cells after 72 hrs by MTT assay; format: ADME, cell-based; conditions: MRC5, 72 h; summary of the method: as §1
[14] = test system: Staphylococcus haemolyticus; assay: Antibacterial activity against methicillin-resistant Staphylococcus haemolyticus A/16568 after 24 hrs; format: functional, organism-based
Candida albicans = assay: Antifungal activity against Candida albicans after 48 hrs; format: functional, organism-based
HepG2 = assay: Antiproliferative activity against human HepG2 cells after 72 hrs by XTT assay; format: functional, cell-based; conditions: HepG2, 72 h
CCRF-CEM = assay: Cytostatic activity against human CCRF-CEM cells after 72 hrs by MTT assay; format: functional, cell-based; summary of the method: as §1

| SMILES | IC50 (HCT-116 [1]) [µM] | Activity (Pichia kudriavzevii) | IC50 (K562 [2]) [µM] | Activity (Candida tropicalis) | Activity (Pseudomonas aeruginosa [3]) | IC50 (HCT-116 [4]) [µM] | Activity (Candida parapsilosis) | Activity (Staphylococcus aureus [5]) | Activity (Escherichia coli [6]) | IC50 [7] [µM] | IC50 (HL-60) [µM] | IC50 [8] [µM] | Activity (Pseudomonas aeruginosa [9]) | Activity (Enterococcus faecalis) | IC50 (BJ) [µM] | IC50 (A549) [µM] | CC50 [10] [µM] | IC50 (K562 [11]) [µM] | Activity (Staphylococcus aureus [12]) | EC50 (Hepatitis C virus) [µM] | further results |
| --- | --- | --- | --- | --- | --- | --- | --- | --- | --- | --- | --- | --- | --- | --- | --- | --- | --- | --- | --- | --- | --- |
| COc1nc(N)nc2c1c(-c1cccs1)cn2[C@@H]1O[C@H](CO)[C@@H](O)[C@H]1O | > 20 | inactive | > 20 | inactive | inactive | > 20 | inactive | inactive | inactive | > 20 | > 20 | > 20 | inactive | inactive | 99.9 | > 20 | > 44 | > 20 | inactive | 6.07 | Activity (Escherichia coli [13]): inactive; IC50 (MRC5): > 100 µM; Activity [14]: inactive; Activity (Candida albicans): inactive; IC50 (HepG2): > 20 µM; IC50 (CCRF-CEM): > 20 µM |
| Nc1nc2c(c(-c3cccs3)cn2[C@@H]2O[C@H](CO)[C@@H](O)[C@H]2O)c(=O)[nH]1 | > 20 | inactive | > 20 | inactive | inactive | 19.8 | inactive | inactive | inactive | > 20 | > 20 | > 20 | inactive | inactive | > 100 | > 20 | > 44 | 16.8 | inactive | 18.8 | Activity (Escherichia coli [13]): inactive; IC50 (MRC5): > 100 µM; Activity [14]: inactive; Activity (Candida albicans): inactive; IC50 (HepG2): > 20 µM; IC50 (CCRF-CEM): > 20 µM |
| COc1nc(N)nc2c1c(-c1ccco1)cn2[C@@H]1O[C@H](CO)[C@@H](O)[C@H]1O | > 20 | inactive | > 20 | inactive | inactive | > 20 | inactive | inactive | inactive | > 20 | > 20 | > 20 | inactive | inactive | > 100 | > 20 | > 44 | > 20 | inactive | 2.44 | Activity (Escherichia coli [13]): inactive; IC50 (MRC5): 89.7 µM; Activity [14]: inactive; Activity (Candida albicans): inactive; IC50 (HepG2): > 20 µM; IC50 (CCRF-CEM): > 20 µM |
| COc1nc(N)nc2c1c(-c1ccoc1)cn2[C@@H]1O[C@H](CO)[C@@H](O)[C@H]1O | > 20 | inactive | > 20 | inactive | inactive | > 20 | inactive | inactive | inactive | > 20 | > 20 | > 20 | inactive | inactive | > 100 | > 20 | > 44 | > 20 | inactive | 19.7 | Activity (Escherichia coli [13]): inactive; IC50 (MRC5): > 100 µM; Activity [14]: inactive; Activity (Candida albicans): inactive; IC50 (HepG2): > 20 µM; IC50 (CCRF-CEM): > 20 µM |
| COc1nc(N)nc2c1c(-c1ccsc1)cn2[C@@H]1O[C@H](CO)[C@@H](O)[C@H]1O | > 20 | inactive | > 20 | inactive | inactive | > 20 | inactive | inactive | inactive | > 20 | > 20 | > 20 | inactive | inactive | > 100 | > 100 | > 44 | > 20 | inactive | 14.5 | Activity (Escherichia coli [13]): inactive; IC50 (MRC5): > 100 µM; Activity [14]: inactive; Activity (Candida albicans): inactive; IC50 (HepG2): > 20 µM; IC50 (CCRF-CEM): > 20 µM |
| Nc1nc(N)c2c(-c3ccoc3)cn([C@@H]3O[C@H](CO)[C@@H](O)[C@H]3O)c2n1 | > 20 | inactive | > 20 | inactive | inactive | > 20 | inactive | inactive | inactive | > 20 | > 20 | > 20 | inactive | inactive | > 100 | > 20 | > 44 | > 20 | inactive | 21.3 | Activity (Escherichia coli [13]): inactive; IC50 (MRC5): > 100 µM; Activity [14]: inactive; Activity (Candida albicans): inactive; IC50 (HepG2): > 20 µM; IC50 (CCRF-CEM): > 20 µM |
| Nc1nc(N)c2c(-c3cccs3)cn([C@@H]3O[C@H](CO)[C@@H](O)[C@H]3O)c2n1 | > 20 | inactive | > 20 | inactive | inactive | > 20 | inactive | inactive | inactive | > 20 | > 20 | > 20 | inactive | inactive | > 100 | > 20 | > 44 | > 20 | inactive | 10 | Activity (Escherichia coli [13]): inactive; IC50 (MRC5): > 100 µM; Activity [14]: inactive; Activity (Candida albicans): inactive; IC50 (HepG2): > 20 µM; IC50 (CCRF-CEM): > 20 µM |
